Assay outcomes from PubChem.
procasp7 counter: activates human procaspase-7, counter-screen for procaspase-3 activators; AID 463210; 330,000 compounds, 0.093% hits; activation, % at 8.5 µM; recombinant procaspase-7, Ac-DEVD-pNA absorbance 405 nm; D23A/D198A/D206A triple mutant, cannot self-cleave; scale: DMSO 0, 5 µM enzyme 100; P55210;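 active means percent activation above the screen-wide mean plus 3 SD, cut at about 25% in these data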
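Assay system: Uncleavable procaspase-7 mutant enzyme / Input: 2 µM procaspase-7 mutant as dispensed / Dosing: single nominal 8.5 µM compound dose, 0.8% DMSO final / Timing: 1 h enzyme–compound preincubation and 2 h substrate reaction, both 25 °C / Detection: p-Nitroaniline absorbance at 405 nm, read at 0 and 120 min / Replication: singlicate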
PLCb3 inh: blocks human PLC-beta3 enzyme activity; Q01970; Purified PLC-beta3, fluorogenic substrate, fluorescence; inhibition, % at 12.2 µM; 370,000 compounds, 0.18% hits; in the data active means inhibition above about 11%;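 further: 0% = median of compound wells on plate and 100% = full blocker control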
PLCg1 inh: blocks human PLC-gamma1 enzyme activity; purified PLC-gamma1, fluorogenic substrate, fluorescence; inhibition, % at 12.2 µM; 370,000 compounds, 0.84% hits; AID 720700; in the data active means inhibition above about 9.5%
sPLA2-III inh: Inhibits HGIII-sPLA2 liposome hydrolysis, primary screen; Q9NZ20; QFRET BODIPY PC-A2 liposome hydrolysis, fluorescence; inhibition, % at 12.2 µM; 370,000 compounds, 0.56% hits; AID 743126;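 active means inhibition above mean plus 3 SD of compounds lying within the high and low control bounds, cut at about 19% in these data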;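 further: 0% = median of test compound wells and 100% = no enzyme DMSO wells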
Target sequence (Q9NZ20 whole entry, looked up): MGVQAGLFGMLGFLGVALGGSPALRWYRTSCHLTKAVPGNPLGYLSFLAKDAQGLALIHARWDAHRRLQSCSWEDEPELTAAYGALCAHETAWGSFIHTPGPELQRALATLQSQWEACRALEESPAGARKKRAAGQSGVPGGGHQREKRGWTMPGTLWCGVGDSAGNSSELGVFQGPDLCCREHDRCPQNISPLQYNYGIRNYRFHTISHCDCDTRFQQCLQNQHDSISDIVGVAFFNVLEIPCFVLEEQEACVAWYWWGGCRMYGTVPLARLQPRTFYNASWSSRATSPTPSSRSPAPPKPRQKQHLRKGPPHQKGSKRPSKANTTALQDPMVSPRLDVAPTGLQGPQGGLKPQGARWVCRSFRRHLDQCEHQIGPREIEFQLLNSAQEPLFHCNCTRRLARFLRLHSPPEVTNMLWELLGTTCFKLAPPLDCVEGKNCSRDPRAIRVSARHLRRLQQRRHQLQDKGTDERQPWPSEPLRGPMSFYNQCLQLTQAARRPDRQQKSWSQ
procasp3 activ: activators of human procaspase-3. P42574. recombinant procaspase-3 D3A, Ac-DEVD-pNA absorbance 405 nm. activation, % at 8.5 µM. 330,000 compounds, 0.11% hits. AID 463141;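 active means activation above the mean of all tested compounds plus 3 SD, cut at about 21% in these data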;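 further: 0% = DMSO alone and 100% = DMSO wells spiked with extra 5 µM PC-3 D3A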
Target sequence (P42574 whole entry D9A/D28A/D175A): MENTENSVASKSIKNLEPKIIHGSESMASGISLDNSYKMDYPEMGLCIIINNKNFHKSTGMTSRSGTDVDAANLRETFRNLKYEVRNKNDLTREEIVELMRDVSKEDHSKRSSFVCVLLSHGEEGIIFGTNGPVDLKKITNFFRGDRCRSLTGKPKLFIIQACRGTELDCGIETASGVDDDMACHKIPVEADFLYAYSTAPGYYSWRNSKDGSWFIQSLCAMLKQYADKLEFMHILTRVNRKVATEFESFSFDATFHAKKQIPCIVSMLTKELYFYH
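Assay system – Procaspase-3 D3A mutant, all three cleavage aspartates alanine · Controls – DMSO-only low control, 5 µM PC-3 D3A high control · Schedule – 1 h compound preincubation, 2 h substrate hydrolysis at 25 °C · Signal – 405 nm absorbance of p-nitroaniline, reads at 0 and 120 min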
sPLA2 confirm: human GIII-sPLA2 inhibition, confirmation | shares compounds with sPLA2-III inh | recombinant hGIII-sPLA2, BODIPY PC-A2 QFRET fluorescence | inhibition, % at 12.2 µM | 2,000 compounds, 34% hits;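 active means mean inhibition across triplicates above the hit cutoff set in the earlier primary screen, cut at about 19% in these data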;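 further: 0% = enzyme with DMSO and 100% = DMSO wells lacking enzyme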
BODIPY interf: optically interferes with 535nm fluorescence in sPLA2 counter-screen; shares compounds with sPLA2-III inh; BODIPY FL product fluorescence interference, QFRET; inhibition, % at 12.2 µM; 2,000 compounds, 8.5% hits; AID 743282;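 active means average inhibition above the solvent-only control mean plus 3 SD, cut at about 6% in these data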;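 further: 0% = DMSO with substrate plus product and 100% = DMSO with substrate alone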
Numbers without * were called inactive; / = not tested or not shown. Compounds with a hit are over-represented: about 1.6% of the library has one in this group of screens.

SMILES | procasp7 counter | PLCb3 inh | PLCg1 inh | sPLA2-III inh | procasp3 activ | sPLA2 confirm | BODIPY interf
CCNC(=S)NNC(=O)CSc1nc2ccccc2c(=O)n1-c1ccc(Cl)cc1 | / | 4.4 | 2.6 | 32.0* | / | 24.7* | 3.9
COc1cccc(N2CCN(CC(=O)NCc3ccccc3C)CC2)c1 | / | -2.3 | -0.7 | 9.1 | / | / | /
O=C(COC(=O)c1ccc(Cl)c(S(=O)(=O)NCc2ccccc2)c1)NCC1CCCO1 (stereo unspecified) | 12.1 | 3.7 | 2.2 | 1.5 | 0.3 | / | /
CCCn1c(=S)[nH]c2cc(Cl)ccc21 | -3.9 | -12.7 | -1.8 | 20.9* | 2.1 | 8.7 | -5.0
O=C(Nc1ccc(Cl)c(Cl)c1)N1CCCCCC1 | -10.8 | -6.7 | -0.4 | 7.6 | 0.2 | / | /
Cc1ccc(NC(=S)NNC(=O)CSc2nc3ccccc3c(=O)n2-c2ccc(C)cc2)cc1 | -13.8 | 0.2 | 1.6 | 28.5* | -19.0 | 24.1* | 4.1
CC12CC3(C)CC(C)(C1)CC(C(=O)NC(=S)N1CCOCC1)(C2)C3 | -18.1 | -0.1 | 7.8 | 20.1* | -9.5 | 22.9* | -10.2
COc1ccc(NC(=S)N(Cc2ccc(N(C)C)cc2)Cc2ccco2)cc1 | -12.8 | -4.9 | -0.1 | 21.7* | -5.3 | 10.3 | -7.5
CCCCC(=O)NC(c1ccco1)c1cc(Cl)c2cccnc2c1O (stereo unspecified) | -25.8 | -27.2 | -32.3 | 22.6* | -12.3 | 18.9 | -6.9
CC1=CC(C)(C)NC(=S)N1c1ccc(Cl)cc1 | / | 2.6 | 1.8 | 20.2* | / | 20.7* | -4.3
Cc1ccc(NC(=O)NC(=S)NC(=O)c2ccccc2)cc1 | 5.2 | -6.8 | -1.0 | 23.3* | -8.0 | -14.1 | 3.6
O=C(COC(=O)c1cc(=O)c2ccccc2o1)Nc1ccc2ccccc2c1 | 6.1 | -5.3 | -1.6 | 22.1* | 7.3 | 1.9 | -3.0
CCN(CC)S(=O)(=O)c1ccc(C(=O)NC(=S)N2CCN(c3ccccc3O)CC2)cc1 | / | -36.2 | -19.8 | 12.0 | / | / | /
Cc1cc(C(=O)Nc2ccc(OCc3ccccc3)cc2)c(C)o1 | -2.4 | -8.2 | -0.6 | -9.8 | -0.9 | / | /
O=C(NC(=S)N(CC1CCC1)CC1CCCO1)c1cccc([N+](=O)[O-])c1 (stereo unspecified) | -3.9 | -5.4 | 1.4 | 20.2* | -15.3 | 20.3* | -3.4
CC[C@@H](CCCCCC#N)CCC(=O)N(c1ccccc1)c1ccccc1 | / | 1.8 | 2.9 | -27.1 | / | / | /
CCN1CCN(/C=N/c2nc(C)cs2)CC1 | -8.8 | 8.4 | 5.8 | 94.2* | -1.7 | 6.2 | -3.0
NNC(=O)c1oc2nc(-c3ccccc3)cc(-c3ccccc3)c2c1N | -15.4 | -268.8 | -175.3 | -6.2 | -23.7 | / | /
CCCCOc1cc(NCc2ccccc2)c2ncn(C(C)C)c2c1 | 4.7 | -19.0 | -18.4 | 20.8* | -8.7 | 14.1 | -10.8
Cc1ccc2cccc(OCC(=O)N3CC(C)CC(C)C3)c2n1 (stereo unspecified) | 8.4 | -25.6 | -23.4 | 1.6 | 4.9 | / | /
Cc1ccc(Nc2nnc(SCC(=O)Nc3ncc(S(=O)(=O)c4ccc([N+](=O)[O-])cc4)s3)s2)cc1 | -3.7 | -6.9 | 7.5 | 19.6* | -15.4 | -29.6 | 4.1
CCN1C(=O)/C(=C\C=C2/C=CC=CN2CC)SC1=S | -28.7 | -4.9 | -6.4 | 24.9* | -10.6 | 26.8* | -1.6
COc1cccc(/C=N/N=C(\N)c2nonc2N)c1O | 13.1 | 1.2 | -3.0 | 19.8* | -1.0 | 5.8 | -3.3
Nc1cc(N)nc(SCC(=O)NCC(=O)Nc2ccc(F)c(F)c2F)n1 | -1.7 | 1.2 | 3.2 | -3.3 | 2.1 | / | /
COc1ccc(/C=C/C(=O)NNC(=O)c2cc(C)oc2C)cc1 | 5.3 | -8.3 | 2.1 | 6.9 | -10.9 | / | /
SMILES | procasp7 counter | PLCb3 inh | PLCg1 inh | sPLA2-III inh | procasp3 activ | sPLA2 confirm | BODIPY interf
COc1cc(OC)cc(-c2c(-c3cccs3)c3cc(-c4ccc5[nH]ccc5c4)ccc3n2C)c1 | 8.2 | -336.2 | -226.2 | 20.1* | 3.0 | 36.5* | 8.7*
CN(C)C(=O)c1ccccc1Sc1ccc(Cl)cc1Cl | -3.2 | 1.2 | -2.8 | -1.7 | 5.4 | / | /
COc1ccc(C(=O)NC(=S)NNC(=O)c2ccncc2)cc1Br | -10.2 | -40.8 | -32.5 | 28.9* | -1.5 | 26.2* | 3.5
CCN=C(NCC)SC1CC(=O)N(CCc2ccccc2)C1=O (stereo unspecified) | -33.7 | -1.7 | -1.4 | -6.5 | -31.8 | / | /
CN1[C@@H](Cc2ccccc2)COc2cccc(F)c2S1(=O)=O | / | 3.3 | 0.2 | -7.6 | / | / | /
Cc1cc(C(=O)OCC(=O)Nc2c(F)cccc2F)c(C)n1-c1ccccc1 | -8.7 | 2.8 | -1.5 | -12.1 | -0.6 | / | /
CC(C)=C1C2CCC1C1C(=O)N(c3nccs3)C(=O)C21 (stereo unspecified) | 2.2 | -2.9 | 1.1 | 20.7* | 5.2 | 2.6 | -2.3
O=C(CSc1nc(=O)n(CCCN2CCOCC2)c2c1CCCC2)Nc1cccc([N+](=O)[O-])c1 | 15.6 | -11.0 | 3.2 | -1.2 | -9.0 | / | /
CC(C)(C)Nc1nc(Cl)nc(NC(C)(C)C)n1 | -3.7 | -0.2 | 6.7 | 22.6* | -4.1 | 10.4 | -10.1
CC1CN(C(=S)NC(=O)c2ccco2)CC(C)O1 (stereo unspecified) | -2.6 | 0.2 | 0.4 | 22.4* | -2.4 | 0.1 | -3.4
Cc1onc(-c2ccccc2)c1C(=O)NC(=S)NNC(=O)c1ccc(O)cc1 | -9.0 | -0.2 | 3.0 | 9.3 | 3.1 | / | /
Cc1ccc(-c2cnc(N)n2C)cc1C | -7.6 | -8.9 | -7.3 | 19.8* | 1.6 | 9.4 | -13.3
COc1ccc(C2C(C(=O)Nc3cc(OC)c(OC)c(OC)c3)CCC(=O)N2c2ccc(OC)cc2)cc1 (stereo unspecified) | / | -1.5 | -1.1 | -3.0 | / | / | /
COc1ccc(C(=O)NNC(=O)c2ccc3ccccc3c2O)cc1 | -4.0 | -16.9 | -6.6 | -2.3 | 6.4 | / | /
Cc1nc(SCc2ccccc2C#N)n[nH]1 | -2.8 | -0.2 | -0.6 | 1.8 | 3.8 | / | /
O=C(NC(=S)NNC(=O)c1cnccn1)c1ccc(F)cc1 | -11.6 | 0.7 | -0.1 | 3.9 | -2.9 | / | /
Cc1ccc(S(=O)(=O)N2c3ccccc3-c3c(ssc3=S)C2(C)C)cc1 | -10.9 | 1.8 | 4.0 | 27.8* | -9.0 | 24.2* | 4.7
COc1ccc(C(=O)NC(=S)Nc2nc(C)c(C(=O)N(C)C)s2)cc1 | -5.0 | 3.9 | 5.5 | 22.2* | 4.7 | 15.4 | -3.7
S=C(NCCc1ccccc1)Nc1ncccn1 | / | -0.1 | 0.3 | 19.6* | / | 10.2 | -3.1
COc1cc(OC)c(C2C(C#N)=C(C)NC(C)=C2C#N)c(C(=O)O)c1 | 3.6 | -111.5 | -79.3 | 23.7* | 4.9 | 0.6 | -5.1
